Assay outcomes deposited in PubChem by several laboratories.
MrgX1 agonist = agonists of human MrgX1 receptor, primary screen, HEK293 cells, Fluo-4 calcium flux; B-score at 10 µM; Fluo-4 calcium fluorescence, agonist mode; active compounds read high; hit rate 0.44% among 310,000; Mas-related G-protein coupled receptor member X1 (Homo sapiens), Q96LB2;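 active = calcium response B-score plate-corrected fluorescence ratio at least 3 library SD, with starting fluorescence B-score inside 5 SD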
Target sequence (Q96LB2 whole entry, looked up): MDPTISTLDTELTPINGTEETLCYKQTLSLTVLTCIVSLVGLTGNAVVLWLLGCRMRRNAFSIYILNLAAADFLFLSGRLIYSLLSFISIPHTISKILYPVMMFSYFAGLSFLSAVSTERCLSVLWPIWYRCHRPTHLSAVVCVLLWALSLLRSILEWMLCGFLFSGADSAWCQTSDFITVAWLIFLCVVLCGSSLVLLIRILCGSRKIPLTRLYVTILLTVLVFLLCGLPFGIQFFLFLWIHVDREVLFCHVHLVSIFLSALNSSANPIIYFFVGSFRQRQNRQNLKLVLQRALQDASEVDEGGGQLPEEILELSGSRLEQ
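Material: MrgX1-expressing HEK293 cells / Dosing: compound as first of three additions / Incubation: overnight seeding, then 1 h dark dye loading / Signal: Fluo-4 NW calcium fluorescence / Evaluation: B-scored fluorescence response ratio / Benchmarks: positive and negative control wells on each plate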
MrgX1 antagonist = antagonists of human MrgX1 receptor, primary screen, HEK293 cells, Fluo-4 calcium flux; AID 588676, 2011; Mas-related G-protein coupled receptor member X1 (Homo sapiens), Q96LB2; B-score at 10 µM; hit rate 1.3% among 310,000; BAM8-22 antagonism; active compounds read low;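 active = calcium-response B-score plate-corrected more than 3 library SD below zero, starting fluorescence within 5 deviations, no agonist response on first addition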;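 also: peak minus trough fluorescence over baseline after final BAM8-22 challenge near maximal dose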
RGS4 inh = RGS4 inhibitors, primary screen, cell-based, HEK293 M3R inducible RGS4, calcium flux | Fluo-4 calcium flux; active compounds read high; triggered by carbachol at its EC20 | B-score at 10 µM | AID 463165, 2010 | Regulator of G-protein signaling 4 (Homo sapiens), P49798 | hit rate 0.45% among 310,000;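 active = B-score, a plate-corrected calcium signal, over three deviations above library mean, with baseline fluorescence within five deviations of library mean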;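 also: RGS4 expression induced by doxycycline in cells with stable M3 receptor; B-score is computed from the integrated fluorescence ratio over baseline after carbachol; higher B-score means a larger calcium signal and so more RGS4 inhibition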
Target sequence (P49798 whole entry, looked up): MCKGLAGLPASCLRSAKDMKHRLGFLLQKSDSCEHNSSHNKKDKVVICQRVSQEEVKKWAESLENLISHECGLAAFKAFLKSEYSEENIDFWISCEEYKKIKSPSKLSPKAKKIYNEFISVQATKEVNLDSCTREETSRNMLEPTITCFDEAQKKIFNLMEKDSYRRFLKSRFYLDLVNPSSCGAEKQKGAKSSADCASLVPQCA
RGS4 act = RGS4 potentiators or activators, primary screen, cell-based, HEK293 M3R inducible RGS4, calcium flux; hit rate 0.92% among 310,000; carbachol calcium flux Fluo4; active compounds read low; AID 463111, 2010; B-score at 10 µM;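 active = B-score of the integrated calcium signal more than 4 SD below the library mean, with starting fluorescence not abnormally high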;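 also: negative B-score means reduced calcium response which marks RGS4 activation or potentiation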
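System: HEK293 FlpIn-TREx cells, stable M3R, doxycycline-inducible RGS4. Timing: overnight RGS4 induction, 30 min dye load 37 °C, 20 min compound RT. Also added: carbachol, ECmax concentration. Measured by: Fluo4 fluorescence kinetic imaging of calcium. Evaluation: integrated calcium ratio converted to B score.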
KCC2 mod = KCC2 cotransporter modulators, thallium flux, primary screen, cell-based, HEK293 KCC2, FluoZin-2 fluorescence, MLSMR; hit rate 2.2% among 190,000; Solute carrier family 12 member 5 (Homo sapiens), Q9H2X9; AID 1456, 2008; KCC2 cells, thallium flux FluoZin-2 fluorescence; B-score of Tl+ flux slope (higher = more flux/activation; lower = inhibition) at 10 µM;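 active = thallium flux slope and its plate-corrected score both differing from the plate sample mean at a set confidence after two filtering rounds, in either direction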;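 also: slope of fluorescence scaled to starting intensity during 10 to 20 s after thallium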
MrgX1 PAM = positive allosteric modulators of MrgX1, primary screen, HEK293 cells, Fluo-4 calcium flux; FDSS; active compounds read high; B-score at 10 µM; hit rate 0.63% among 310,000; AID 588675, 2011;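 active = plate-corrected calcium response at least 3 library SD above typical, normal starting fluorescence, not activating the receptor alone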;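 also: compound read alongside a low EC10 to EC30 dose of BAM8-22 agonist; peak minus trough fluorescence over baseline measured at the second addition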
MrgX1 antag conf = MrgX1 receptor antagonists, duplicate retest, confirmation, HEK293 cells, Fluo-4 calcium flux; shares compounds with MrgX1 antagonist; hit rate 19% among 2,300; remaining BAM8-22 calcium response % of control (active compounds read low), % at 10 µM; BAM8-22 calcium flux; active compounds read low; AID 602420, 2012;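 active = remaining agonist calcium response no higher than 100% minus 3 SD of agonist-only control wells, with starting fluorescence near control levels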;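 also: agonist BAM8-22 given at a near maximal EC90 to ECmax level; peak minus minimum fluorescence divided by baseline after agonist addition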
HEK293 Ca flux = nonspecific calcium signal in parental HEK293, confirmation, counter-screen for MrgX1 antagonist project, parental HEK293 cells, Fluo-4 calcium flux; shares compounds with MrgX1 antagonist; Fluo-4 calcium fluorescence, FDSS; fluorescence ratio F(max-min)/F0 at 10 µM; hit rate 2% among 4,000; AID 624111, 2012;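 active = duplicate-averaged calcium fluorescence ratio at least three times the standard deviation of buffer wells, a nonspecific response in parental cells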
HEK293 Ca counter = calcium response in parental HEK293 cells, primary screen, counter-screen for MrgX1 allosteric activator project, cell-based, Fluo-4 calcium flux, duplicate. shares compounds with MrgX1 antagonist. Fluo-4 fluorescence ratio; active compounds read high. fluorescence ratio F(max-min)/F0 at 10 µM. hit rate 0.4% among 4,000;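 active = calcium fluorescence ratio, averaged over duplicates, at least 3 SD of the buffer-well ratio, meaning a nonspecific response in receptor-free cells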;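 also: untransfected parental HEK293 lacking MrgX1 used as counterscreen for MrgX1 allosteric activators; fluorescence change taken during the second addition on a kinetic imager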
HEK293 Ca cntr2 = calcium response in parental HEK293 cells, primary screen, counter-screen for MrgX1 agonist project, cell-based, Fluo-4 calcium flux, duplicate, agonist mode | shares compounds with MrgX1 antagonist | Fluo-4 calcium fluorescence (FDSS); active compounds read high | fluorescence ratio F(max-min)/F0 at 10 µM | hit rate 8.7% among 4,000 | AID 624115, 2012;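 active = calcium fluorescence ratio at least three times the spread of buffer wells, meaning a non-specific response in parental cells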
* hit, by the source's call; i = inactive; x = no result shown. Sampled rows, rich in hits. Any-hit rate of the full collection: about 4.7%.

SMILES | MrgX1 agonist | MrgX1 antagonist | RGS4 inh | RGS4 act | KCC2 mod | MrgX1 PAM | MrgX1 antag conf | HEK293 Ca flux | HEK293 Ca counter | HEK293 Ca cntr2
COc1ccccc1NS(=O)(=O)c1ccc(NC(=O)c2[nH]nc(OC)c2[N+](=O)[O-])cc1 | i | i | i | i | x | i | x | x | x | x
O=S(=O)(c1ccc(F)cc1)N1CCCN(c2nccc(C(F)(F)F)n2)CC1 | i | i | i | i | 0.46 | i | x | x | x | x
O=C(NCC(=O)N(c1cccc(F)c1)C(C(=O)NC1CCCC1)c1cccnc1)c1ccco1 (centres undefined) | i | i | i | i | x | i | x | x | x | x
Cc1ccc(NC(=O)c2ccc3ncsc3c2)cc1S(=O)(=O)N(C)C | i | -5.4* | i | i | -1.7 | i | i | i | i | i
O=C(/C=C/c1ccccc1)c1ccccc1 | i | i | i | i | -0.011 | i | x | x | x | x
CCCC(=O)Nc1cc(OC)c(NC(=O)NC2CCCCC2)cc1OC | i | -4.6* | i | i | 1.1 | i | i | i | i | i
O=C(CN1CCC(NC(=O)c2ccccc2)CC1)NCc1ccccc1F | i | i | i | i | x | i | x | x | x | x
Cc1nc(-c2nc(CC(=O)NNC(=O)c3ccc(Cl)cc3)cs2)cs1 | i | i | i | i | 0.66 | i | x | x | x | x
COc1ccc2[nH]c3c(c2c1)CCN1C(=O)N([C@@H](C)C(=O)NCc2ccccc2)C(=O)[C@]31C | i | -8.6* | i | i | x | i | i | i | i | i
Cn1c(SCC(=O)Nc2cccc(F)c2)nc2c(c1=O)SCC2 | i | -8.8* | i | i | x | i | i | i | i | i
C=CCOc1ccc(Br)cc1/C=N/O | i | i | i | i | -0.98 | i | x | x | x | x
COc1cc(C2C(C#N)=C(N)N(N(C)C)C3=C2C(=O)CC(C)(C)C3)ccc1O (centres undefined) | i | i | i | i | x | i | x | x | x | x
CCc1c(C)c2c(C)nn(-c3ccccc3)c2[nH]c1=O | i | -4.6* | i | i | -0.76 | i | 85%* | i | i | i
O=C1N/C(=N/O)S/C1=C/c1cccnc1 | i | i | i | i | -0.55 | i | x | x | x | x
CCn1c(C(C)NS(=O)(=O)c2ccc(Cl)cc2)n[nH]c1=S (centres undefined) | i | -6.5* | i | i | x | i | i | i | i | i
O=C(NCCN1CCN(C(=O)Nc2ccccc2)CC1)Nc1ccccc1 | i | -6.1* | i | i | x | i | i | i | i | i
O=[N+]([O-])c1ccc(S(=O)(=O)NCCS(=O)(=O)N2CCN(c3ccccc3)CC2)cc1 | i | i | i | i | x | i | x | x | x | x
Cc1cc(C)cc(N(CC(=O)NCC2CCCO2)C(=O)CCC(=O)Nc2nccs2)c1 (centres undefined) | i | i | i | i | x | i | x | x | x | x
COc1ccccc1Oc1ccc2c(c1)C(=O)N(CC1CCCO1)C2=O (centres undefined) | i | i | i | i | -0.99 | i | x | x | x | x
Cc1[nH]nc2c1C(c1ccco1)C(C#N)=C(N)O2 (centres undefined) | i | i | i | i | -0.87 | i | x | x | x | x
COC(=O)c1sc(-c2ccc(C(C)(C)C)cc2)cc1NC(=O)COCC(=O)O | i | -4.7* | i | i | -0.7 | i | 68%* | i | i | 60*
CCOc1ccc(C(=O)N2CCN(c3ccccn3)CC2)cc1OCC | i | -4.8* | i | i | x | i | i | i | i | 68*
CC(C)(C)C(=O)CSc1ncnc2sc3c(c12)CCC3 | i | -9.7* | i | i | 0.81 | i | i | i | i | i
COc1ccccc1NS(=O)(=O)c1cn(C)cn1 | i | i | i | i | x | i | x | x | x | x
O=C(CCCOc1ccc(Cl)cc1Cl)N1CCN(c2ccccn2)CC1 | i | -5.2* | i | i | -2.7 | i | i | i | i | i
Cc1ccc2[nH]c(-c3cccc(F)c3)cc(=O)c2c1 | i | -4.6* | i | i | -0.049 | i | i | i | i | i
NC(=S)Nc1ccc(Cl)cc1Cl | i | -6.5* | i | i | 0.82 | i | i | i | i | i
Cc1cccc(-n2ccnc2SCC(=O)Nc2nnc(C)s2)c1 | i | -7.7* | i | i | x | i | i | i | i | i
COc1cccc(CN(C)C(=O)CNC(=O)c2ccc(-c3ccccc3)cc2)c1OC | i | i | i | i | x | i | x | x | x | x
